One test deals with HCT-8 (colon). Nature of the test: MTT cytotoxicity assay, HCT-8. The format is cell-based. The conditions noted are these: Homo sapiens, HCT-8, 72 h, read-out: Cytotoxic activity IC50. The method, boiled down:
(§1)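 Test compounds at 0.0009–5 µg/mL were incubated with the human tumour cells for 72 h. Growth was read by the cells' reduction of yellow MTT to blue formazan.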
In general terms: Formazan colour is commonly taken as a measure of viable cells.

A further test relates to HL-60 (leukemia). Nature of the test: MTT cytotoxicity assay, HL-60. Type of test: cell-based. The conditions noted are these: Homo sapiens, HL-60, 72 h, read-out: Cytotoxic activity IC50. An outline of the steps: as §1
The test system of another test is SF-295 (glyoblastoma). The test is described as follows: MTT cytotoxicity assay, SF-295. Type of test: cell-based. The conditions noted are these: Homo sapiens, SF-295, 72 h, read-out: Cytotoxic activity IC50. An outline of the steps:
as §1

Another test has as its system MDA/MB-435 (breast). The test is described as follows: MTT cytotoxicity assay, MDA/MB-435. Type of test: cell-based. The conditions noted are these: Homo sapiens, MDA-MB-435, 72 h, read-out: Cytotoxic activity IC50. The method, boiled down:
as §1

For test [1], the system named is MCF-7 human breast cancer cells. Nature of the test: MCF-7 cell growth, sulforhodamine B. Type of test: cell-based.
The test system of a further test is bovine brain tubulin. The test is described as follows: [3H]colchicine binding to tubulin. The note with it: 1 μM drug; 1.0 μM tubulin, 5.0 μM [3H]colchicine, 10 min 37 °C.

In brackets after ≈: the same amount, converted by molar mass.

Broadly, the IC50 is the midpoint of a concentration-inhibition curve.

Consider `COc1ccc([S+]([O-])c2cc(OC)c(OC)c(OC)c2)cc1` (stereo not drawn) [compound 2, 1,2,3-trimethoxy-5[(4-methoxyphenyl)sulfinyl]benzene], for which the IC50 with HCT-8 (colon) amounted to 0.15 µg/mL (≈ 0.465 µM); with HL-60 (leukemia), 0.11 µg/mL (≈ 0.341 µM); with SF-295 (glyoblastoma), 0.47 µg/mL (≈ 1.46 µM); in the test on MDA/MB-435 (breast), 0.09 µg/mL (≈ 0.279 µM).

Turning to `COc1ccc(Sc2cc(OC)c(OC)c(OC)c2)cc1` [compound 1, 1,2,3-trimethoxy-5-[(4-methoxyphenyl)thio]benzene], the IC50 is 0.01 µg/mL (≈ 0.0326 µM) with HCT-8 (colon), 0.001 µg/mL (≈ 0.00326 µM) in the test with HL-60 (leukemia), 0.01 µg/mL (≈ 0.0326 µM) in the test on SF-295 (glyoblastoma) and 0.001 µg/mL (≈ 0.00326 µM) in the test with MDA/MB-435 (breast). Also, the “Fold less active than CA4 as an inhibitor of MCF-7 cell growth” value in test [1] (in comparison with CA4) is “about 10 fold”.

On to `COc1ccc(/C=C\c2cc(OC)c(OC)c(OC)c2)cc1O` [CA4, combretastatin A-4, reference compound], for which the IC50 in test [1] (Homo sapiens, MCF7, 48 h, read-out: MCF-7 cell growth IC50 ± SD) was determined as 1.4 ± 0.1 nM. Further, in the test with bovine brain tubulin, the “Colchicine binding % inhibition ± SD” value is reported as 85 ± 5%.

`COc1ccc(S(=O)(=O)c2cc(OC)c(OC)c(OC)c2)cc1` [compound 3, 1,2,3-trimethoxy-5[(4-methoxyphenyl)sulfonyl]benzene]: the 50% inhibitory concentration (IC50) in the test on HCT-8 (colon) stood at 3.95 µg/mL (≈ 11.7 µM); in the test on HL-60 (leukemia), 1.53 µg/mL (≈ 4.52 µM); in the test on SF-295 (glyoblastoma) it was 2.61 µg/mL (≈ 7.71 µM); in the test on MDA/MB-435 (breast) it was 0.75 µg/mL (≈ 2.22 µM).

(Values after article PMC2714051 (European journal of medicinal chemistry, 2008).)
